# Data: paper PMC3901358 (Journal of immunology (Baltimore, Md. : 1950), 2010)
# How the values were obtained:
# [1] = tested on: CD4^+ T cells from PBLs of melanoma patients; experiment: In vitro sensitization of PBLs with peptide and intracellular cytokine staining; format: cell-based, human; details: for patients with peptide-specific spontaneous CD4^+ T cells: 16 patients with stage IV LAGE-1^+/NY-ESO-1^+ melanoma, ICS after 10–12 d IVS; for Th1/Th2 Spontaneous Response Test by ICS, response type / Number of IFN-γ–producing CD4^+ T cells / number of IL-5–producing CD4^+ T cells: PBLs, 10–12 d IVS with the peptide, ICS; for Number of IFN-γ–producing CD4^+ T cells / number of IL-5–producing CD4^+ T cells: background subtracted
# [2] = tested on: Serum NY-ESO-1– and LAGE-1b–specific Abs; experiment: ELISA of patient sera on plates coated with peptide or protein; format: binding, human; details: among the 16 patients with NY-ESO-1^+/LAGE-1^+ tumors
# Procedure, shortened: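 Plates coated overnight at 4°C with recombinant NY-ESO-1 protein or 18-aa overlapping LAGE-1b peptides (P132–P210), 1 µg/ml in 15 mM Na₂CO₃/30 mM NaHCO₃ pH 9.6 with 0.02% NaN₃. Blocked overnight at 4°C with PBS/2% BSA. Patient sera (NY-ESO-1⁺/LAGE-1⁺ or negative tumors) in PBS/2% BSA, 4-fold dilution series, 2 h RT. Goat anti-human IgG-AP 1 h RT. Phosphatase substrate 25 min RT, read immediately.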
# [3] = tested on: LAGE-1–specific CD4^+ T cell clones; experiment: IFN-γ ELISPOT, CD4+ T cell clones with peptide-pulsed L.DR cells; format: cell-based, human; details: 48-h IFN-γ ELISPOT
# [4] = irrelevant control peptide (1 µg/ml), all healthy donors and patients, 6 h ICS
substance,measurement,setting,value
HIVpol711–725: irrelevant HIV-derived control peptide in ICS [reference compound],mean value of IFN-γ–producing CD4^+ T cells,[1]; [4],25 per 10^5 CD4^+ T cells
same,mean value of IL-5–producing CD4^+ T cells,[1]; [4],22 per 10^5 CD4^+ T cells
"LAGE-1_97–114: 18-aa overlapping synthetic peptide, LAGE-1 positions 97–114; immunodominant epitope (SSPMEAELVRRILSRDAA; UniProt O75638 97-114, looked up, fragment)",patients with peptide-specific spontaneous CD4^+ T cells,[1],7 out of 16
same,"Th1/Th2 Spontaneous Response Test by ICS, response type",[1]; patient MP2,"Th2 (0, 100)"
same,Number of IFN-γ–producing CD4^+ T cells,[1]; patient MP2,0 per 10^5 CD4^+ T cells
same,number of IL-5–producing CD4^+ T cells,[1]; patient MP2,100 per 10^5 CD4^+ T cells
same,"Th1/Th2 Spontaneous Response Test by ICS, response type",[1]; patient MP4,"Th1 (101, 18)"
same,Number of IFN-γ–producing CD4^+ T cells,[1]; patient MP4,101 per 10^5 CD4^+ T cells
same,number of IL-5–producing CD4^+ T cells,[1]; patient MP4,18 per 10^5 CD4^+ T cells
same,"Th1/Th2 Spontaneous Response Test by ICS, response type",[1]; patient MP6,"Th1 (110, 20)"
same,Number of IFN-γ–producing CD4^+ T cells,[1]; patient MP6,110 per 10^5 CD4^+ T cells
same,number of IL-5–producing CD4^+ T cells,[1]; patient MP6,20 per 10^5 CD4^+ T cells
same,"Th1/Th2 Spontaneous Response Test by ICS, response type",[1]; patient MP7,"Th2 (0, 435)"
same,Number of IFN-γ–producing CD4^+ T cells,[1]; patient MP7,0 per 10^5 CD4^+ T cells
same,number of IL-5–producing CD4^+ T cells,[1]; patient MP7,435 per 10^5 CD4^+ T cells
same,"Th1/Th2 Spontaneous Response Test by ICS, response type",[1]; patient MP9,"Th1/Th2 (83, 193)"
same,Number of IFN-γ–producing CD4^+ T cells,[1]; patient MP9,83 per 10^5 CD4^+ T cells
same,number of IL-5–producing CD4^+ T cells,[1]; patient MP9,193 per 10^5 CD4^+ T cells
same,"Th1/Th2 Spontaneous Response Test by ICS, response type",[1]; patient MP15,"Th1/Th2 (60, 530)"
same,Number of IFN-γ–producing CD4^+ T cells,[1]; patient MP15,60 per 10^5 CD4^+ T cells
same,number of IL-5–producing CD4^+ T cells,[1]; patient MP15,530 per 10^5 CD4^+ T cells
same,"Th1/Th2 Spontaneous Response Test by ICS, response type",[1]; patient MP16,"Th1 (170, 0)"
same,Number of IFN-γ–producing CD4^+ T cells,[1]; patient MP16,170 per 10^5 CD4^+ T cells
same,number of IL-5–producing CD4^+ T cells,[1]; patient MP16,0 per 10^5 CD4^+ T cells
"LAGE-1_104–121: 18-aa overlapping synthetic peptide, LAGE-1 positions 104–121; immunodominant epitope (LVRRILSRDAAPLPRPGA; UniProt O75638 104-121, looked up, fragment)",patients with peptide-specific spontaneous CD4^+ T cells,[1],10 out of 16
same,"Th1/Th2 Spontaneous Response Test by ICS, response type",[1]; patient MP1,"Th1/Th2 (213, 79)"
same,Number of IFN-γ–producing CD4^+ T cells,[1]; patient MP1,213 per 10^5 CD4^+ T cells
same,number of IL-5–producing CD4^+ T cells,[1]; patient MP1,79 per 10^5 CD4^+ T cells
same,"Th1/Th2 Spontaneous Response Test by ICS, response type",[1]; patient MP2,"Th2 (0, 110)"
same,Number of IFN-γ–producing CD4^+ T cells,[1]; patient MP2,0 per 10^5 CD4^+ T cells
same,number of IL-5–producing CD4^+ T cells,[1]; patient MP2,110 per 10^5 CD4^+ T cells
same,"Th1/Th2 Spontaneous Response Test by ICS, response type",[1]; patient MP3,"Th1 (130, 0)"
same,Number of IFN-γ–producing CD4^+ T cells,[1]; patient MP3,130 per 10^5 CD4^+ T cells
same,number of IL-5–producing CD4^+ T cells,[1]; patient MP3,0 per 10^5 CD4^+ T cells
same,"Th1/Th2 Spontaneous Response Test by ICS, response type",[1]; patient MP5,"Th1/Th2 (505, 80)"
same,Number of IFN-γ–producing CD4^+ T cells,[1]; patient MP5,505 per 10^5 CD4^+ T cells
same,number of IL-5–producing CD4^+ T cells,[1]; patient MP5,80 per 10^5 CD4^+ T cells
same,"Th1/Th2 Spontaneous Response Test by ICS, response type",[1]; patient MP6,"Th1/Th2 (351, 185)"
same,Number of IFN-γ–producing CD4^+ T cells,[1]; patient MP6,351 per 10^5 CD4^+ T cells
same,number of IL-5–producing CD4^+ T cells,[1]; patient MP6,185 per 10^5 CD4^+ T cells
same,"Th1/Th2 Spontaneous Response Test by ICS, response type",[1]; patient MP7,"Th2 (0, 543)"
same,Number of IFN-γ–producing CD4^+ T cells,[1]; patient MP7,0 per 10^5 CD4^+ T cells
same,number of IL-5–producing CD4^+ T cells,[1]; patient MP7,543 per 10^5 CD4^+ T cells
same,"Th1/Th2 Spontaneous Response Test by ICS, response type",[1]; patient MP8,"Th1/Th2 (341, 221)"
same,Number of IFN-γ–producing CD4^+ T cells,[1]; patient MP8,341 per 10^5 CD4^+ T cells
same,number of IL-5–producing CD4^+ T cells,[1]; patient MP8,221 per 10^5 CD4^+ T cells
same,"Th1/Th2 Spontaneous Response Test by ICS, response type",[1]; patient MP9,"Th1/Th2 (205, 65)"
same,Number of IFN-γ–producing CD4^+ T cells,[1]; patient MP9,205 per 10^5 CD4^+ T cells
same,number of IL-5–producing CD4^+ T cells,[1]; patient MP9,65 per 10^5 CD4^+ T cells
same,"Th1/Th2 Spontaneous Response Test by ICS, response type",[1]; patient MP12,"Th1 (270, 0)"
same,Number of IFN-γ–producing CD4^+ T cells,[1]; patient MP12,270 per 10^5 CD4^+ T cells
same,number of IL-5–producing CD4^+ T cells,[1]; patient MP12,0 per 10^5 CD4^+ T cells
same,"Th1/Th2 Spontaneous Response Test by ICS, response type",[1]; patient MP14,"Th1 (400, 0)"
same,Number of IFN-γ–producing CD4^+ T cells,[1]; patient MP14,400 per 10^5 CD4^+ T cells
same,number of IL-5–producing CD4^+ T cells,[1]; patient MP14,0 per 10^5 CD4^+ T cells
"LAGE-1b118–135: 18-aa overlapping synthetic peptide, LAGE-1b positions 118–135; immunodominant epitope (RPGAVLKDFTVSGNLLFM; LAGE-1b; UniProt O75638 118-135, looked up, fragment)",patients with peptide-specific spontaneous CD4^+ T cells,[1],9 out of 16
"LAGE-1b167–184: 18-aa overlapping synthetic peptide, LAGE-1b positions 167–184 (DLRTPKHKVSEQRPGTPG; LAGE-1b; UniProt O75638 167-184, looked up, fragment)",number of patients with high titers of LAGE-1b Abs recognizing the peptide,[2],4
"LAGE-1b188–210: overlapping synthetic peptide, LAGE-1b positions 188–210 (PEGAQGDGCRGVAFNVMFSAPHI; LAGE-1b; UniProt O75638 188-210, looked up, fragment)",number of patients with high titers of LAGE-1b Abs recognizing the peptide,[2],4
"NY-ESO-1_104–121: NY-ESO-1 peptide overlapping the LAGE-1_104–121 sequence, control (LARRSLAQDAPPLPVPGV; UniProt P78358 104-121, looked up, fragment)",recognition of peptide by LAGE-1_104–121–specific CD4^+ T cell clone 116/12,[3],did not recognize
